From PubChem BioAssay
Rows were chosen to be rich in hits. Some 3.7% of all compounds tested hit in one or more screens of this group.
B2AR ag: beta2AR agonists driving receptor internalization, primary screen, cell-based, FAP fluorogen, flow cytometry; Beta-2 adrenergic receptor (Homo sapiens), P07550; Am2.2-beta2AR cells; response, % (concentration not given with the values); hit rate 0.43% among 340,000;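 active = response above a set limit, near 3 SD of response in nonfluorescent compounds, cut at about 42% in these data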
Target sequence (P07550 whole entry, looked up): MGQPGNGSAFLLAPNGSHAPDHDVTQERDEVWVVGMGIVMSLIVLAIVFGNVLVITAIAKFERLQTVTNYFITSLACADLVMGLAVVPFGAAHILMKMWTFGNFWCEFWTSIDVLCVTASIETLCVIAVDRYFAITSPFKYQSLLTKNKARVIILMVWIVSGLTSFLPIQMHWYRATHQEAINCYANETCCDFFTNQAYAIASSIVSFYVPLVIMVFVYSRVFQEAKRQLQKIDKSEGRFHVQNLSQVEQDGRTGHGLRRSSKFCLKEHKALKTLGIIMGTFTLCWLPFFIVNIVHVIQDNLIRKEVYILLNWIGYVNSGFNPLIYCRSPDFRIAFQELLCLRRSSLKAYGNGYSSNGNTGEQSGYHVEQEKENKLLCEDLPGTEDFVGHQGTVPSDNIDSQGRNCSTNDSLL
Dynein transport: inhibitors of GR-EGFP nuclear translocation, primary screen, dynein cargo transport inhibitor project, imaging, high-content, 3617.4 mouse cells; hit rate 0.47% among 220,000; z-score, hits read low; test concentration mostly 20 µM; stimulated with dexamethasone, 1 µM; active compounds read low;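 active = plate z-score of nuclear minus cytoplasmic receptor signal below a set negative limit, without overly bright fluorescence or cell loss, cut at about -3.5 in these data, passing the limit was not always enough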;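 also: z-score of nuclear minus cytoplasmic ring GR-EGFP intensity difference per well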
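Also added – dexamethasone, 1.0 µM final · Buffer or medium – tet-free, stripped-serum medium · Schedule – induction 48 h, compound 1 h, agonist 30 min · Detection – formaldehyde fixation, Hoechst nuclear stain, 10x automated fluorescence imaging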
UPR XBP1 act: activators of adaptive XBP1 UPR arm, primary screen, cell-based, CHO-XBP1 luciferase reporter, luminescence, uHTS | activation, % at 20 µM | AID 463104, 2010 | hit rate 0.33% among 330,000 | IRE1-XBP1 UPR activation; percent of tunicamycin response, DMSO as zero;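 active = versus positive control, 20 µM dose yields 30% or more activation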;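 also: 100% = tunicamycin at 10 µg/mL and 0% = DMSO only wells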
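Material: CHO-XBP1 cells stably carrying IRE1-XBP1-driven luciferase reporter / Amount: 1000 cells per well / Compound: 20 µM, 1% DMSO / Times: 6 h treatment, 37 °C / Detection: luciferase luminescence / Measure: % activation of reporter signal versus tunicamycin and DMSO controls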
MDM2 E3 inh: MDM2-luciferase reporter signal enhancers, primary screen, MDM2 E3 ligase inhibitor project, cell-based, luminescence, 1536-well; E3 ubiquitin-protein ligase Mdm2 (Homo sapiens), Q00987; cell-based MDM2 ubiquitination luciferase reporter, 2 h; 0 = plate control, 100 = twice control, blank-subtracted; signal enhancement, % at 5 µM; hit rate 0.11% among 210,000;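 active = signal enhancement of 30% or more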;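 also: luminescence tracks abundance of the self-degrading MDM2-luciferase fusion protein; higher signal means inhibition of MDM2 E3 ligase activity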
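system = mammalian cells stably expressing self-ubiquitinating, self-degrading MDM2 E3–luciferase fusion | quantity = 2000 cells per well seeded | incubation = 4 h cell settling then 2 h compound exposure, 37 °C | signal = SteadyLite luminescence, 15 min reagent step | benchmarks = plate control and blank wells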
UPR CHOP act: activators of apoptotic CHOP UPR arm, primary screen, cell-based, CHO-CHOP luciferase reporter, luminescence, uHTS | hit rate 0.34% among 330,000 | activation, % at 10 µM | UPR activation; percent of tunicamycin response over DMSO baseline | AID 449763, 2010;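 active = at 10 µM dose, activation of 40% or more, normalized to positive control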;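 also: 100% = tunicamycin at 10 µg/mL and 0% = DMSO alone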
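Material: CHO-CHOP cells, stable luciferase reporter of PERK-eIF2a-CHOP signalling; quantity: 500 reporter cells seeded per well; buffer or medium: F12 medium containing 10% fetal bovine serum; compound: one dose, 10 µM in 0.5% DMSO; incubation: 6 h compound treatment, 37 °C; measured by: Steady-Glo luciferase luminescence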
Mdm2-MdmX inh: inhibitors of human Mdm2-MdmX association, primary screen, cell-based, luminescence, split luciferase, SaOS-2, uHTS; Protein Mdm4 (Homo sapiens) + E3 ubiquitin-protein ligase Mdm2 (Homo sapiens), …; SaOS-2 split-luciferase Mdm2/MdmX complementation; inhibition, % at 8 µM; hit rate 3% among 330,000;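 active = inhibition of at least 50% at 8 µM in the primary screen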
Mdm2-MdmX conf: Mdm2-MdmX complex disruptors, retested hits, confirmation, luminescence, single concentration; Mdm2-MdmX binding, luminescent assay; shares compounds with Mdm2-MdmX inh; AID 489028, 2010; hit rate 55% among 10,000; inhibition, % at 8 µM; in the data active = inhibition above about 40%
Full FLuc ctr: full-length luciferase signal inhibition, confirmation, counter-screen for Mdm2/MdmX interaction inhibitor project, cell-based, single concentration, SaOS-2 | shares compounds with Mdm2-MdmX inh | SaOS-2 full-length luciferase counterscreen, luminescence | inhibition, % at 8 µM | hit rate 77% among 6,200;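 active = mean inhibition at 8 µM reaching about 37%, which flags the compound as non-specific, limit read from the data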;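 also: p53-null SaOS-2 cells with luciferase driven by a doxycycline-inducible promoter; compound on cells about two nights before reading with doxycycline added after day one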
Starred values were filed as active, the others as inactive; . = no result given.

SMILES	B2AR ag	Dynein transport	UPR XBP1 act	MDM2 E3 inh	UPR CHOP act	Mdm2-MdmX inh	Mdm2-MdmX conf	Full FLuc ctr
COc1ccc(NCC(=O)Nc2cccc(S(=O)(=O)N3CCCC3)c2)cc1Cl	12.8	.	-0.4	.	1.7	4.2	.	.
O=C(CN1C(=O)CCC1=O)Nc1nc(-c2ccccn2)cs1	2.8	0.489	0.3	-18.8	1.7	4.2	.	.
O=C(CCc1ccccc1)N/N=C/c1cc(Br)ccc1O	-0.5	-0.878	-0.5	-20.5	1.2	71.4*	68.7*	26.9
Cc1cccn2c(=O)c3cc(C(=O)NC4CCCC4)sc3nc12	-15.5	.	4.0	.	2.9	-13.4	.	.
O=C(/C=C/c1ccc2ccccc2n1)N1CCN(S(=O)(=O)c2ccc(F)cc2)CC1	1.8	-1.09	-2.9	.	0.5	61.0*	76.1*	35.1
O=C(Cc1ccsc1)Nc1ccccc1F	-1.8	.	1.1	.	3.1	9.9	.	.
Cc1ccc(C(=O)N/N=C/c2cc(Br)ccc2O)cn1	-10.1	.	24.9	.	-1.6	50.7*	31.1	.
O=C(N/N=C/c1cccc(OC(=O)c2cccc(Br)c2)c1)c1ccncc1	0.5	.	3.2	.	11.6	16.2	.	.
Cc1ccc(CSc2[nH]c(=O)ncc2C)cc1	5.4	.	-1.2	.	0.2	14.6	.	.
CC1CCN(CC2C(=O)O[C@@H]3C[C@@]4(C)CCC[C@H](C)C4=C[C@H]23)CC(C)(C)C1 (stereo partly specified)	24.0	.	-3.6	.	1.6	64.6*	42.6*	43.7*
COc1ccc(C(C)=O)cc1COc1cc(C)c(Cl)c(C)c1	5.5	-0.111	1.0	-17.7	1.2	20.3	.	.
CCCCN(CC)CCNC(=O)c1cc2c(=O)[nH]c3ccc(C)cc3c2s1	-1.5	.	1.2	.	1.2	82.6*	46.5*	68.1*
COC(=O)C1=C(C(=O)OC)[C@@H]2N(Cc3ccccc3)c3ccccc3[C@@]23C[C@@H](C(=O)OC)N(C(=O)c2ccc(Br)cc2)C3=N1	2.2	.	5.0	.	31.2	95.6*	85.7*	53.3*
Cc1ccc(C(C)n2cc(C(=O)NCc3ccccn3)nn2)cc1 (stereo unspecified)	-5.8	-0.61	0.2	-14.6	-2.7	-2.9	.	.
CC1CC(C)CN(C(=O)c2ccc(S(=O)(=O)N3CCCC3)cc2)C1 (stereo unspecified)	2.9	.	-2.9	.	1.6	12.8	.	.
Cc1ccc(-n2c(SCC(=O)N/N=C/c3c(C)nn(-c4ccccc4)c3C)nc3ccccc3c2=O)cc1	-4.5	0.0754	1.7	-2.7	4.1	65.7*	46.8*	67.8*
COc1cc(Nc2c3ccccc3nc3ccccc23)cc(OC)c1OC	22.1	.	2.5	.	1.2	86.1*	54.8*	62.1*
C=CCn1c(=O)/c(=C/c2ccsc2)s/c1=C(\C#N)C(=O)NCCN1CCOCC1	5.2	.	.	.	.	.	.	.
O=C(NC1CCCCC1)C(c1ccc(F)cc1)N(CCc1ccccc1)C(=O)CN1C(=O)c2ccccc2S1(=O)=O (stereo unspecified)	-1.0	-0.0185	.	-11.8	.	.	.	.
COC(=O)Nc1nc(-c2ccccc2)c(C(=O)c2ccc(Cl)cc2)s1	-0.3	0.805	15.8	-9.8	-1.9	60.8*	54.5*	87.8*
CCn1c(=S)sc2c(=O)n(CC(=O)Nc3ccccc3C(F)(F)F)c(C)nc21	-4.1	.	-0.9	.	-0.7	52.6*	5.5	.
COc1cc(OC)c(OC)cc1CCC(C)NCCC(c1ccccc1)c1ccccc1 (stereo unspecified)	27.6	.	1.4	.	-0.3	63.8*	50.2*	59.5*
CCOC(=O)/C=c1\s/c(=C\c2ccc(-c3ccccc3)cc2)c(=O)n1CC(=O)NCc1ccc2c(c1)OCO2	13.0	-1.03	1.1	-3.0	2.2	83.8*	9.3	.
COc1ccc(OCCn2cc(/C=C(\C#N)C(=O)NCc3ccco3)c3ccccc32)cc1	-0.5	0.91	1.7	-1.0	-1.7	74.7*	42.1*	50.7*
CC(C)c1c(C(=O)N/N=C/c2ccc(OCc3ccccc3)cc2)nnn1-c1nonc1N	10.0	.	3.5	.	5.2	33.5	.	.
SMILES	B2AR ag	Dynein transport	UPR XBP1 act	MDM2 E3 inh	UPR CHOP act	Mdm2-MdmX inh	Mdm2-MdmX conf	Full FLuc ctr
CCN(CC)c1ccc2c(c1)OC(N)=C(C#N)C2c1cccnc1 (stereo unspecified)	-14.6	1.57	10.7	-12.4	1.3	66.0*	59.7*	91.8*
CCn1cc2nc(SCC(=O)Nc3ccc(OC)cc3OC)n(Cc3ccc(OC)cc3)c(=O)c2n1	-10.7	.	4.3	.	-0.9	50.3*	42.0*	52.1*
O=C(CSc1nc2cc(Cl)ccc2o1)NC1CC1	3.8	.	-2.6	.	-1.0	-56.6	.	.
COCCn1c(SCC(=O)Nc2ccc(F)cc2)nc2c([nH]c3ccccc32)c1=O	2.8	.	-4.5	.	-1.8	2.1	.	.
O=C(Nc1ccc(N2CCN(Cc3ccccc3F)CC2)cc1)c1ccc([N+](=O)[O-])o1	-3.4	.	2.1	.	89.8*	80.7*	68.5*	16.3
COc1ccccc1CNC(=O)CCCOc1cc(=O)n(C)c2ccccc12	2.4	-1.28	0.5	-15.4	-1.0	58.5*	33.7	.
CCOc1ccc(NS(=O)(=O)c2cc(NC(=O)c3ccc(C)cc3)ccc2Cl)cc1	17.1	-0.179	0.0	-9.4	0.4	57.0*	66.8*	63.9*
COc1ccccc1Nc1nnc(SCC(=O)c2c(N)n(C3CC3)c(=O)[nH]c2=O)s1	1.4	.	-0.7	.	0.7	27.3	.	.
O=C(/C=C/c1ccc2ccccc2n1)N1CCN(c2ccccc2)CC1	-3.4	0.182	0.8	-47.0	-1.0	33.6	.	.
Cc1ccc2cc3c(N)c(C(=O)N4CC(=O)Nc5ccccc54)sc3nc2c1	.	2.72	12.0	-18.0	2.1	64.3*	56.9*	82.5*
O=C(Nc1cccc(Cl)c1)c1cc(N=Nc2ccc([N+](=O)[O-])cc2Cl)ccc1O	36.3	-0.789	-5.4	-14.3	-1.4	92.2*	97.0*	51.4*
CSc1nc(N)nc(SCCS(=O)(=O)c2ccc(Cl)cc2)c1C#N	-11.5	-0.443	-1.4	2.1	0.3	56.9*	22.8	.
